p97 ATPase inh – human p97 ATPase inhibition; 220,000 tested, 0.42% active; P55072; recombinant p97 ATPase, Kinase-Glo ATP luminescence, 3 h; inhibition, % at 8 µM; in the data active = inhibition above about 15%;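 note: 0% = DMSO vehicle and 100% = wells lacking enzyme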
RBBP9 inh – blocks human serine hydrolase RBBP9. O75884. recombinant RBBP9, FP-Rh probe fluorescence polarization. inhibition, % at 7.94 µM. 220,000 tested, 0.2% active. AID 1515;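 active = inhibition above the campaign mean of all tested compounds plus 3 SD, cut at about 14% in these data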;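 note: plate controls were DMSO wells with RBBP9 for no effect and wells lacking RBBP9 protein for full effect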
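System: RBBP9 protein | Quantity: 2.5 µM RBBP9 dispensing solution, before mixing | Reagent: FP-Rh probe, 375 nM dispensing solution | Timing: Enzyme-compound preincubation 30 min, then probe labeling 45 min, 25 °C | Measured by: Fluorescence polarization | Read-out: % inhibition | Replication: One well per compound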
PfM18AAP inh-1 – PfM18AAP enzyme inhibition | recombinant PfM18AAP, H-Glu-NHMec fluorogenic cleavage | AID 1822 | inhibition, % at 7.35 µM | 290,000 tested, 1.2% active;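 active = inhibition above the campaign mean inhibition over all tested compounds plus 3 SD, cut at about 28% in these data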;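 note: 0% = plate median of test compound wells and 100% = 2 mM ZnCl2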
TNF death inh – blocks TNF-alpha induced death of Jurkat FADD-/- cells; 220,000 tested, 0.068% active; activation (protection from cell death), % at 10 µM; AID 463075; Jurkat FADD-/- TNF necroptosis rescue, ATP luminescence, 24 h; 0 = TNF only, 100 = no-TNF cells;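 active = activation, meaning protection from cell death, of at least 50% relative to plate controls; inactive = activation below 50%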;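 note: necroptosis triggered by 40 ng/mL TNF-alpha added together with compound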
L929 necroptosis – blocks zVAD induced death of L929 cells. 220,000 tested, 0.38% active. L929 zVAD necroptosis rescue, ATP luminescence, 24 h; with zVAD 60 µM. viability rescue, % at 10 µM;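 active = activation, scaled between plate controls, above about 75%, limit read from the data; inactive = activation under that limit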;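 note: 0% = zVAD with DMSO and 100% = DMSO alone without zVAD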
Wee1 degr inh – human Wee1 degradation inhibition, primary screen; P30291; HeLa Luc-Wee1K328M stability, luciferase luminescence; 100% = proteasome inhibitor MG132 effect; reporter increase, % at 5 µM; 220,000 tested, 1.2% active; AID 1321;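 active = activation above the mean of all tested compounds plus 3 SD, set per screening run, cut at about 8.8% in these data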;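 note: cells exposed to compound for 20 h before luminescence read; 0% = DMSO alone and 100% = MG132 at 30 µM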
PfM18AAP inh-2 – confirmation of Plasmodium falciparum M18 aspartyl aminopeptidase inhibitors. 2,400 tested, 28% active. inhibition, % at 7.35 µM. shares compounds with PfM18AAP inh-1. AID 2170. recombinant PfM18AAP, H-Glu-NHMec fluorogenic cleavage;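 active = mean inhibition over replicate wells above the hit cutoff set for the earlier primary screen, cut at about 29% in these data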;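 note: 0% = median of test compound wells and 100% = 2 mM ZnCl2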
CTSL1 confirm – counter-screen for PFM18AAP inhibitors: confirmation of human cathepsin L inhibitors; shares compounds with PfM18AAP inh-1; purified cathepsin L1, Z-Leu-Arg-MCA fluorescence; inhibition, % at 5.96 µM; 2,400 tested, under 10 active;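 active = average inhibition across replicates above the hit cutoff set in the earlier primary screen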;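 note: 0% = median of test compound wells and 100% = Z-Phe-Ala-diazomethylketone 1 µM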
* hit, by the source's call; nt = no result shown. Most compounds without a hit are left out; they make up all but 2.7% or so of the library.

SMILES | p97 ATPase inh | RBBP9 inh | PfM18AAP inh-1 | TNF death inh | L929 necroptosis | Wee1 degr inh | PfM18AAP inh-2 | CTSL1 confirm
O=C(N/C(=C\c1cccc([N+](=O)[O-])c1)C(=O)N1CCOCC1)c1cccc(Br)c1 | nt | nt | -10 | nt | nt | nt | nt | nt
COc1ccc(C2CC(=O)C(C=NCCN3CCN(C(=S)Nc4ccccc4)CC3)=C(O)C2)cc1OC (centres undefined) | 2 | -9 | 7 | 0 | 3 | 5 | nt | nt
S=c1[nH]c(-c2ccccc2)cn1/N=C/c1ccc(Br)cc1 | 0 | -9 | 19 | -2 | -2 | 5 | nt | nt
Oc1ccc(N2CCN(c3ccnc4cc(Cl)ccc34)CC2)cc1 | nt | nt | 38* | nt | nt | nt | -13 | 2
O=C(N/N=C/c1cccc(O)c1)c1cc(-c2ccccc2)nc2ccccc12 | nt | nt | 3 | nt | nt | nt | nt | nt
CC(=O)OC(C(=O)Nc1nccs1)c1ccccc1 (centres undefined) | nt | nt | 4 | nt | nt | nt | nt | nt
CCOC(=O)N1CCN(C(=O)c2oc3ccc(S(=O)(=O)N4CC(C)CC(C)C4)cc3c2C)CC1 (centres undefined) | 1 | -3 | 0 | -4 | 0 | 0 | nt | nt
CC(=O)NCc1ccc(-c2csc(N)n2)s1 | 2 | -2 | 37* | 0 | 3 | -2 | -52 | -6
Cc1cc(NC(=O)Nc2ccc(OCc3ccccc3)cc2)n(C)n1 | nt | nt | -4 | nt | nt | nt | nt | nt
COc1ccc2c(c1OC)C(=O)OC2CC(=O)c1ccc(O)c(O)c1 (centres undefined) | 5 | -5 | 43* | 0 | 1 | -2 | 19 | 0
Oc1ccc(/C=N/Nc2ccc(Cl)nn2)c(O)c1O | nt | nt | 65* | nt | nt | nt | 49* | -1
Cc1cc(NC(=O)CSc2ncn[nH]2)no1 | 2 | 3 | 19 | 0 | 0 | 1 | nt | nt
COc1ccccc1NC(=O)c1cc2c(CO)cnc(C)c2oc1=Nc1ccc(OC)c(OC)c1 | nt | nt | -2 | nt | nt | nt | nt | nt
Oc1cc2c(cc1CN1CCc3ccccc3C1)OCO2 | nt | nt | 37* | nt | nt | nt | 12 | -6
Cc1cc(C(=O)Nn2cnnc2)ccc1[N+](=O)[O-] | nt | nt | 46* | nt | nt | nt | 51* | 6
Cc1cc(C)n2c(=S)[nH]nc2n1 | 5 | 13 | 81* | -2 | 0 | -4 | 72* | 2
O=C(NNC(=S)Nc1ccccc1)Nc1ccccc1 | 3 | 3 | 53* | 0 | 1 | 8 | 18 | -6
COc1ccccc1C1C(C#N)=C(N)Oc2cc(C)n(CCCn3ccnc3)c(=O)c21 (centres undefined) | 3 | -3 | 12 | 1 | 1 | 0 | nt | nt
CCC(=O)N(Cc1ccc(S(N)(=O)=O)cc1)C1CC(=O)N(c2ccccc2)C1=O (centres undefined) | -3 | -4 | -15 | 0 | 1 | -2 | nt | nt
C/C(=N\Nc1ccc([N+](=O)[O-])cc1)c1ccc(N)cc1 | 1 | 2 | 33* | 4 | 1 | 0 | -18 | 6
CCOc1ccc(CNC(=O)CCC(=O)N2Cc3ccccc3Oc3ncccc32)cc1 | nt | nt | -5 | nt | nt | nt | nt | nt
O=C(NCc1cccnc1)NC1(C(F)(F)F)Oc2ccc(Cl)cc2O1 (centres undefined) | 3 | 5 | 80* | -11 | 1 | 5 | 83* | -1
O=C(COc1ccc(Br)cc1Cl)Nn1cnnc1 | 4 | 4 | 43* | 1 | 2 | -3 | 42* | -2
O=C(NNC(=O)c1ccc[nH]1)Nc1cc(Cl)cc(Cl)c1 | 7 | -4 | 50* | 3 | 1 | -3 | 29* | -3
CN(C)/C=C(/C(=O)c1ccc(Cl)cc1)n1cncn1 | -5 | -14 | 40* | -3 | 0 | -1 | 0 | 2
CCN(CC)c1ccc(C2C3CCCCC3(O)CCN2CC(=O)N2CCCCC2)cc1 (centres undefined) | 2 | -7 | 49* | -4 | 0 | -1 | -8 | 4
Cc1ccc([N+](=O)[O-])cc1S(=O)(=O)Nc1ccc(O)c(Sc2ncn[nH]2)c1 | nt | nt | 54* | nt | nt | nt | 38* | -4
O=C(NNc1nc2ccccc2s1)c1ccccc1F | 5 | 2 | 47* | 14 | 0 | -2 | -5 | 6
O=C(CNC(=O)c1ccccc1)NCC(=O)OCC(=O)c1ccc([N+](=O)[O-])cc1 | -5 | 2 | 40* | -3 | 0 | 2 | -5 | 3

High-throughput results (PubChem)
